Most compounds without a hit are left out; they make up all but 3.5% or so of the library.
MrgX1 PAM: allosterically activates human MrgX1 receptor signaling | Q96LB2 | MrgX1-HEK293, Fluo-4 calcium flux, FDSS; hits give high values | B-score at 10 µM | 310,000 tested, 0.63% active | AID 588675;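 active = plate-corrected calcium response at least 3 library SD above typical, normal starting fluorescence, not activating the receptor alone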;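 also: compound read alongside a low EC10 to EC30 dose of BAM8-22 agonist; peak minus trough fluorescence over baseline measured at the second addition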
Target sequence (Q96LB2 whole entry, looked up): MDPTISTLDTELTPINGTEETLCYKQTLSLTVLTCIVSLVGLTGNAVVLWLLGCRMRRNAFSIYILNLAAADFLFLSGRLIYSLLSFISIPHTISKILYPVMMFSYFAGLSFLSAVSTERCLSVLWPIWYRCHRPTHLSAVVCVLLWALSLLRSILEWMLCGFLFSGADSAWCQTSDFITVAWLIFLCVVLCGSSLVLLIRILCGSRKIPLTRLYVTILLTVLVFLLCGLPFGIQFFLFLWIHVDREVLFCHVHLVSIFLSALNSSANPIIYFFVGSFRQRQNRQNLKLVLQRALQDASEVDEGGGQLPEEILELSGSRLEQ
MrgX1 ag: activates human MrgX1 receptor signaling; MrgX1-HEK293 cells, Fluo-4 calcium fluorescence, agonist mode; hits give high values; B-score at 10 µM; 310,000 tested, 0.44% active; AID 588627;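 active = calcium response B-score plate-corrected fluorescence ratio at least 3 library SD, with starting fluorescence B-score inside 5 SD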
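Test system: HEK293 cells stably expressing human MrgX1 receptor; amount: 15,000 cells per well; doses: compound delivered in addition one of three; times: overnight plating before 1 h dye loading; detection: Fluo-4 NW calcium-flux fluorescence, kinetic read; read-out basis: B-scored fluorescence response ratio; controls: positive and negative controls per plate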
MrgX1 antagonist: human MrgX1 receptor antagonism, primary screen; MRGX1-HEK293 calcium flux, Fluo-4, BAM8-22 antagonism; hits give low values; 310,000 tested, 1.3% active; B-score at 10 µM; AID 588676; Q96LB2;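 active = calcium-response B-score plate-corrected more than 3 library SD below zero, starting fluorescence within 5 deviations, no agonist response on first addition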;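 also: peak minus trough fluorescence over baseline after final BAM8-22 challenge near maximal dose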
RGS4 act: RGS4 potentiation or activation; HEK293 M3R/inducible RGS4, carbachol calcium flux Fluo4; hits give low values; B-score at 10 µM; 310,000 tested, 0.92% active;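 active = B-score of the integrated calcium signal more than 4 SD below the library mean, with starting fluorescence not abnormally high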;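 also: negative B-score means reduced calcium response which marks RGS4 activation or potentiation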
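Assay system: HEK293 FlpIn-TREx cells, stable M3R, doxycycline-inducible RGS4 / Probe or stimulus: carbachol, ECmax concentration / Times: overnight RGS4 induction, 30 min dye load 37 °C, 20 min compound RT / Signal: kinetic calcium fluorescence imaging with Fluo4-AM dye, 2 µM / Measure: Agonist-evoked peak-minus-minimum fluorescence over baseline, integrated ratio, B score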
RGS4 block: human RGS4 inhibition. P49798. HEK293 M3R/RGS4 inducible, Fluo-4 calcium flux; hits give high values; triggered by carbachol at its EC20. B-score at 10 µM. 310,000 tested, 0.45% active. AID 463165;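 active = B-score, a plate-corrected calcium signal, over three deviations above library mean, with baseline fluorescence within five deviations of library mean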;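 also: RGS4 expression induced by doxycycline in cells with stable M3 receptor; B-score is computed from the integrated fluorescence ratio over baseline after carbachol; higher B-score means a larger calcium signal and so more RGS4 inhibition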
Target sequence (P49798 whole entry, looked up): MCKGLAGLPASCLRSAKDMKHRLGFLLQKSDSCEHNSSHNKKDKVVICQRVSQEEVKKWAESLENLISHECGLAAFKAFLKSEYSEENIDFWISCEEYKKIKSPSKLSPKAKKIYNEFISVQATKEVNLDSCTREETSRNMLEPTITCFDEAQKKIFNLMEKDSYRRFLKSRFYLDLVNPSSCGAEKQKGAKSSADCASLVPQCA
MrgX1 ant reconf: human MrgX1 receptor antagonism, re-confirmation screen; shares compounds with MrgX1 antagonist; MrgX1-HEK293, BAM8-22 calcium flux, Fluo-4; hits give low values; remaining BAM8-22 calcium response % of control (hits give low values), % at 10 µM; 2,300 tested, 19% active;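 active = remaining agonist calcium response no higher than 100% minus 3 SD of agonist-only control wells, with starting fluorescence near control levels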;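 also: agonist BAM8-22 given at a near maximal EC90 to ECmax level; peak minus minimum fluorescence divided by baseline after agonist addition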
HEK293 Ca flux: activity in parental HEK293 cells lacking MrgX1. shares compounds with MrgX1 antagonist. Fluo-4 calcium fluorescence, FDSS. fluorescence ratio F(max-min)/F0 at 10 µM. 4,000 tested, 2% active. AID 624111;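 active = duplicate-averaged calcium fluorescence ratio at least three times the standard deviation of buffer wells, a nonspecific response in parental cells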
HEK293 Ca counter: counter-screen for MrgX1 allosteric activators: effect in parental HEK293 cells; 4,000 tested, 0.4% active; fluorescence ratio F(max-min)/F0 at 10 µM; parental HEK293 calcium flux, Fluo-4 fluorescence ratio; hits give high values; AID 624114; shares compounds with MrgX1 antagonist;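 active = calcium fluorescence ratio, averaged over duplicates, at least 3 SD of the buffer-well ratio, meaning a nonspecific response in receptor-free cells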;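 also: untransfected parental HEK293 lacking MrgX1 used as counterscreen for MrgX1 allosteric activators; fluorescence change taken during the second addition on a kinetic imager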
HEK293 Ca cntr2: MrgX1 activator counter-screen hit in parental HEK293 cells | shares compounds with MrgX1 antagonist | Fluo-4 calcium fluorescence (FDSS); hits give high values | fluorescence ratio F(max-min)/F0 at 10 µM | 4,000 tested, 8.7% active;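 active = calcium fluorescence ratio at least three times the spread of buffer wells, meaning a non-specific response in parental cells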
Large screens that a line does not name were inactive (follow-up assays come after a bar, where shown).

CCCCn1cnc2c(c(-c3ccccc3)c(-c3ccccc3)n2Cc2ccco2)c1=N	MrgX1 antagonist -14 | MrgX1 ant reconf inactive | HEK293 Ca flux inactive | HEK293 Ca counter inactive | HEK293 Ca cntr2 inactive
CCCc1nnc(SCc2ccc(OCC)cc2)n1N	MrgX1 antagonist -4.53 | MrgX1 ant reconf inactive | HEK293 Ca flux inactive | HEK293 Ca counter inactive | HEK293 Ca cntr2 inactive
C/C(=N/NC(=O)c1cccs1)c1ccc(NC(=O)COc2ccc(Cl)cc2)cc1	none
COc1ccccc1Oc1ncnc2sccc12	none
Cc1ccc2[nH]c3c(N4CCN(Cc5ccccc5)CC4)ncnc3c2c1	MrgX1 antagonist -6.2 | MrgX1 ant reconf 65% | HEK293 Ca flux inactive | HEK293 Ca counter inactive | HEK293 Ca cntr2 inactive
CCOC(=O)N1CCN(C(=O)NC2CCCCC2)CC1	none
COc1ccc(N2CCN(C(=O)Cn3nnc(-c4cccs4)n3)CC2)cc1	MrgX1 antagonist -5.17 | MrgX1 ant reconf inactive | HEK293 Ca flux inactive | HEK293 Ca counter inactive | HEK293 Ca cntr2 inactive
Cc1cccc(C(=O)NCC(=O)N2CCN(S(=O)(=O)c3ccccc3)CC2)c1	MrgX1 antagonist -4.6 | MrgX1 ant reconf inactive | HEK293 Ca flux inactive | HEK293 Ca counter inactive | HEK293 Ca cntr2 inactive
COc1ccc(Cl)cc1S(=O)(=O)N1CCC(C(=O)NCc2ccccn2)CC1	none
CC(=O)c1ccc(N2CCN(C(=O)c3ccc(Cn4c(=S)[nH]c5ccc(N6CCOCC6)cc5c4=O)cc3)CC2)cc1	none
CCN1CCN(C(=O)c2ccc(Sc3ccccc3Cl)c([N+](=O)[O-])c2)CC1	none
CC1Cc2ccccc2N1C(=O)CN1CCCCC1 (configuration not stated)	none
C#CCOCCOCCOCCNc1nc(N2CCN(C(=O)CCCCCCCCCCNC(=O)[C@H]([C@@H](C)CC)n3cc(CCCCCN)nn3)CC2)nc(N2CCN(C(=O)CCCCCCCCCCNC(=O)[C@@H]([C@H](C)O)n3cc(C)nn3)CC2)n1	none (no result: RGS4 act, RGS4 block)
Cc1sc(/N=C/c2ccccc2O)c(C#N)c1C	none
Cc1ccc(S(=O)(=O)N2CCCC2C(=O)NC2CCCCC2)cc1 (configuration not stated)	MrgX1 antagonist -14 | MrgX1 ant reconf inactive | HEK293 Ca flux inactive | HEK293 Ca counter inactive | HEK293 Ca cntr2 inactive
COc1ccc2oc(-c3ccc(NC(=O)c4ccc(N5CCOCC5)c([N+](=O)[O-])c4)cc3)nc2c1	none
C=CCNC(=O)C(=O)c1c(-c2ccccc2)[nH]c2ccccc12	none
Cc1ccc(S(=O)(=O)NCCC(=O)N2CCN(S(=O)(=O)c3ccccc3)CC2)cc1C	none
O=C(NCCc1ccccc1)NC1CCCCC1	MrgX1 antagonist -4.8 | MrgX1 ant reconf inactive | HEK293 Ca flux inactive | HEK293 Ca counter inactive | HEK293 Ca cntr2 inactive
O=C(NCc1ccc(Cl)cc1)C(=O)NCC(c1cccnc1)N1CCN(c2ccc(F)cc2)CC1 (configuration not stated)	MrgX1 antagonist -4.7 | MrgX1 ant reconf 77% | HEK293 Ca flux inactive | HEK293 Ca counter inactive | HEK293 Ca cntr2 inactive
COc1cc2c(cc1OC)N1C(=O)CC(OCC(=O)O)C3C4CC5(CCN5C(=O)C4=O)C2C31 (configuration not stated)	MrgX1 antagonist -6 | MrgX1 ant reconf inactive | HEK293 Ca flux inactive | HEK293 Ca counter inactive | HEK293 Ca cntr2 inactive
Cc1ccc(C)c(NC(=O)CSc2nnc3n2CCCCC3)c1	none
CCOC(=O)c1c(NC(=O)OC)sc(C(=O)N(CC)CC)c1C	MrgX1 antagonist -4.7 | MrgX1 ant reconf inactive | HEK293 Ca flux inactive | HEK293 Ca counter inactive | HEK293 Ca cntr2 inactive
CCCCCCCCOC(=O)C[N+](C)(C)C/C=C(/C)Cl	none
Cc1c(NC(=O)c2cc(-n3cnnc3)ccc2Cl)cccc1-c1nc2ccccc2s1	none
CC(C)CC(=O)Nc1c2c(nn1-c1ccc(F)cc1)CSC2	MrgX1 antagonist -7.7 | MrgX1 ant reconf inactive | HEK293 Ca flux inactive | HEK293 Ca counter inactive | HEK293 Ca cntr2 inactive
COc1cc(NC(=O)c2ccco2)c(OC)cc1NC(=O)Nc1ccccc1Cl	MrgX1 antagonist -5.9 | MrgX1 ant reconf inactive | HEK293 Ca flux inactive | HEK293 Ca counter inactive | HEK293 Ca cntr2 inactive
O=S(=O)(Nc1nc2ccccc2nc1Nc1ccc2c(c1)OCCO2)c1cccs1	none
O=C(Nc1ccc2cn[nH]c2c1)c1c(Cl)cccc1Cl	none
Cc1ccc2[nH]c3c(N4CCCCCC4)ncnc3c2c1	none (no result: MrgX1 PAM, MrgX1 ag, MrgX1 antagonist)
Cc1cc(NC(=O)CSc2nc(=O)n3cc(Cl)ccc3n2)no1	MrgX1 antagonist -8.2 | MrgX1 ant reconf 73% | HEK293 Ca flux inactive | HEK293 Ca counter inactive | HEK293 Ca cntr2 inactive
COc1cc(OC)c(OC)cc1/C=N/NC(=O)CSc1ccccc1F	none
Cc1ccc(Cn2ncc3c(N4CCN(c5ccc(C)cc5)CC4)ncnc32)cc1	none
Cc1cc(C)c(NC(=O)C2CCN(c3cnccn3)CC2)c(C)c1	MrgX1 antagonist -6.1 | MrgX1 ant reconf inactive | HEK293 Ca flux inactive | HEK293 Ca counter inactive | HEK293 Ca cntr2 inactive
O=c1cc(/N=C/c2coc3cc(Br)ccc3c2=O)[nH]c(=S)[nH]1	none
Cc1cc(=O)[nH]n(CCO)c1=O	none
CCN(CC)CCCN(Cc1cc2cc3c(cc2[nH]c1=O)OCO3)C(=S)NCCOC	none
O=C(Nc1ccccc1F)C(=O)c1cn(CC(=O)N2CCCCC2)c2ccccc12	MrgX1 antagonist -5 | MrgX1 ant reconf inactive | HEK293 Ca flux inactive | HEK293 Ca counter inactive | HEK293 Ca cntr2 inactive
COc1c(Cl)cc(Cl)cc1CNc1ccc(S(N)(=O)=O)cc1	none
CCOc1ccccc1NS(=O)(=O)c1ccc(-c2cnc(C3CC3)o2)cc1	none
Cc1sc(NC(=O)c2sc3nc4c(C)cccc4cc3c2N)c(C#N)c1C	MrgX1 antagonist -6.2 | MrgX1 ant reconf 60% | HEK293 Ca flux inactive | HEK293 Ca counter inactive | HEK293 Ca cntr2 inactive
Cc1cccc(OCCCC(=O)NC2CCCCC2)c1	MrgX1 antagonist -6.74 | MrgX1 ant reconf inactive | HEK293 Ca flux inactive | HEK293 Ca counter inactive | HEK293 Ca cntr2 inactive
COCCn1nnnc1CN1CCN(C(=O)c2ccco2)CC1	MrgX1 antagonist -6.3 | MrgX1 ant reconf inactive | HEK293 Ca flux inactive | HEK293 Ca counter inactive | HEK293 Ca cntr2 inactive

Bioassay records: PubChem, Johns Hopkins Ion Channel Center
